# According to ChEMBL document CHEMBL4699414, “Hit-to-lead optimization of novel benzimidazole phenylacetamides as broad spectrum trypanosomacides” (RSC Med Chem, 2020):
# What was measured:
# Trypanosoma cruzi = assay: Antitrypanosomal activity against Trypanosoma cruzi infected in rat H9c2 infected with trypomastigotes from parasite-infected monkey LLC-MK2 cells measured after 72 hrs by DRAQ5 DNA dye based microscopic imaging analysis; type: functional, organism-based; details: H9c2, 72 h
# [1] = Cytotoxicity against human HepG2 cells assessed as reduction in cell viability measured after 48 hrs by CellTiter-Glo assay; type: cell-based
# How it was run: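 HepG2 human hepatoma cells from GSK Biological Reagents and Assay Development (Stevenage, UK); viability read-out per earlier method.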
# [2] = Cytotoxicity against human HEK293 cells assessed as reduction in cell viability measured after 48 hrs by resazurin assay; type: cell-based
# How it was run: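 HEK293 cells from ATCC; Alamar Blue viability read-out run per earlier method.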
# [3] = system: Trypanosoma brucei brucei; assay: Antitrypanosomal activity against Trypanosoma brucei brucei Lister 427 assessed as parasite growth inhibition measured after 48 hrs by alamar blue assay; details: Lister 427, 48 h
# [4] = Lipophilicity, logP of the compound; type: physicochemical; details: octanol/water
# [5] = Cytotoxicity against rat H9c2 cells assessed as reduction in cell viability; type: cell-based
Compound,IC50 (Trypanosoma cruzi),CC50 at 48 h [1],CC50 at 48 h [2],IC50 [3],logP [4],CC50 [5]
CCCn1c(NC(=O)Cc2ccccc2Br)nc2ccccc21,1.6 µM,20 µM,> 83 µM,2 µM,4.9,> 50 µM
CCCn1c(NC(=O)Cc2ccc(Br)cc2)nc2ccccc21,2 µM,> 50 µM,> 83 µM,5 µM,4.9,> 50 µM
CCCn1c(NC(=O)Cc2ccc3ccccc3c2)nc2ccccc21,1.3 µM,25 µM,> 83 µM,5.5 µM,5.1,> 50 µM
O=C(Cn1ccnc1[N+](=O)[O-])NCc1ccccc1 [BENZNIDAZOLE],1.58 µM,,,,,31.6 µM
CCCn1c(NC(=O)Cc2ccc(Cl)cc2)nc2ccc(Cl)cc21,0.5 µM,> 50 µM,> 83 µM,2.4 µM,5.3,6.3 µM
CCCn1c(NC(=O)Cc2cccc(Cl)c2)nc2ccccc21,1.6 µM,> 50 µM,15 µM,3.6 µM,4.7,> 50 µM
CCn1c(NC(=O)Cc2ccc(Cl)cc2)nc2ccccc21,2.5 µM,> 50 µM,> 83 µM,3.1 µM,4.2,40 µM
CCCn1c(NC(=O)Cc2ccccc2Cl)nc2ccccc21,2 µM,25 µM,14 µM,2.3 µM,4.7,25 µM
CCCn1c(NC(=O)Cc2ccccc2)nc2ccccc21,4 µM,> 50 µM,> 83 µM,4.1 µM,4.1,> 50 µM
CCCn1c(NC(=O)Cc2ccc(OC(C)=O)cc2)nc2ccccc21,32 µM,> 50 µM,> 83 µM,14 µM,3.7,> 50 µM
CCCn1c(NC(=O)/C=C/c2ccccc2)nc2ccccc21,1.3 µM,40 µM,> 83 µM,2.1 µM,4.6,20 µM
CCCn1c(NC(=O)c2ccccc2)nc2ccccc21,5 µM,25 µM,> 83 µM,3.8 µM,4.1,> 50 µM
CCCn1c(NC(=O)Cc2cccc(OC)c2)nc2ccccc21,4 µM,> 50 µM,> 83 µM,4.3 µM,4,> 50 µM
CCCn1c(NC(=O)Cc2ccc(Cl)nc2)nc2ccccc21,7.9 µM,> 50 µM,> 83 µM,> 83 µM,3.7,> 50 µM
CCCn1c(NC(=O)Cc2ccc(Cl)cc2)nc2ccc(Br)cc21,0.4 µM,> 50 µM,> 83 µM,1.5 µM,5.5,13 µM
CCCn1c(NC(=O)Cc2ccc(O)cc2)nc2ccccc21,40 µM,> 50 µM,> 83 µM,> 83 µM,3.8,> 50 µM
CCCn1c(NC(=O)Cc2ccc(-c3ccccc3)cc2)nc2ccccc21,1 µM,> 50 µM,> 83 µM,3.4 µM,5.8,> 50 µM
CCCn1c(NC(=O)Cc2ccc(Cl)cc2)nc2cccc(C)c21,1.3 µM,> 50 µM,> 83 µM,9.4 µM,5.2,> 50 µM
CCCn1c(NC(=O)Cc2ccc(F)cc2)nc2ccccc21,2.5 µM,> 50 µM,> 83 µM,2.5 µM,4.3,> 50 µM
CCCn1c(NC(=O)Cc2cccc3ccccc23)nc2ccccc21,1 µM,20 µM,10 µM,2.6 µM,5.1,> 50 µM
Cn1c(NC(=O)Cc2ccc(Cl)cc2)nc2ccccc21,3.2 µM,> 50 µM,> 83 µM,3.8 µM,3.8,> 50 µM
C=CCc1c(NC(=O)Cc2ccc(Cl)cc2)ncc2ccccc12,20 µM,> 50 µM,> 83 µM,> 83 µM,5.1,> 50 µM
CCCn1c(NC(=O)CCc2ccccc2)nc2ccccc21,5 µM,> 50 µM,14 µM,3.5 µM,4.6,> 50 µM
N=C(N)c1ccc(OCCCCCOc2ccc(C(=N)N)cc2)cc1 [PENTAMIDINE],,,0.67 µM,0.014 µM,,
